# Tests used:
# Caco-2 cell monolayers = format: cell-based, Human; conditions: relative to cholesterol alone, 24 h
# How it was run: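 Caco-2 seeded at 2–4 x 10^4 cells/cm2 on transwell inserts (0.4 μm pore) and grown 16 days into monolayers. TEER was read before and after; monolayers above […] were accepted. Test compound was added apically in DMEM together with 5 mM cholesterol, with plain DMEM basolateral. After 24 h at 37 °C, 5% CO2, both sides were sampled for RP-HPLC-DAD. Cholesterol permeation % = amount transported/initial apical amount.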
# Caco-2 cells = test: FTIR analysis of treated cells; format: cell-based, Human; conditions: phenolic compounds 1 mM, 24 h
# How it was run: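 Cell suspension at ~1.2 × 10^6 cells/mL was seeded onto CaF2 windows and left overnight. Cells were then exposed 24 h to phenolic test compounds at 1 mM or another test compound at 100 μM; untreated cells served as control. FTIR spectra covered 900–3000 cm−1 at 4 cm−1 resolution, averaging 128 scans, and were normalized to Amide II. Spectra were Savitsky-Golay smoothed (eight points) and second-derivative processed; 4 replicates.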
# Permeability = format: in vitro ADME; conditions: human, Caco-2
# How it was run: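 Monolayers were Caco-2 grown 16 days on 0.4 μm-pore transwell inserts after seeding at 2–4 x 10^4 cells/cm2, with TEER above 250 Ω/cm2 checked before and after. Test compound in DMEM containing 5 mM cholesterol went apically and DMEM basolaterally for 24 h, 37 °C, 5% CO2. Both compartments were quantified by RP-HPLC-DAD. Papp = (dQ/dt)/(A × C0), using basolateral appearance rate, membrane area and initial concentration.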
# [1] = MTT cytotoxicity on Caco-2 cell line; format: cell-based; conditions: human, Caco-2 cells
# How it was run: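 MTT viability test: 2 × 10^4 cells per well, pre-incubated 48 h at 37 °C, 5% CO2. Test compound in FBS-free DMEM was added at 0.025–1 mg/mL (phenolic acids) or 0.1–1 mM (other compound) for 24 h, then MTT reagent. Absorbance was read at 595 nm minus 630 nm, and viability expressed as % of untreated control; eight replicates per concentration.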
Compound,Decrease in cholesterol permeability (Caco-2 cell monolayers) [%],Change of band at 1081 cm−1 relative to control (Caco-2 cells),"Change of bands at 965, 1081 and 1240 cm−1 (DNA bands) relative to control (Caco-2 cells; Ezetimibe 100 μM)",Papp at 24 h (Permeability) [×10⁻⁶ cm/s],IC50 at 24 h [1] [µM],Change of random coil structures at 1650 cm−1 vs untreated cells (Caco-2 cells; Ezetimibe 100 μM),Change of β-sheets band area at ∼1637 and 1683 cm−1 vs untreated cells (Caco-2 cells; Ezetimibe 100 μM)
"O=C(/C=C/c1ccc(O)c(O)c1)O[C@@H]1C[C@](O)(C(=O)O)C[C@@H](O)[C@H]1O [ChA, chlorogenic acid]",80.29,increase,decrease,1.38,–,–,–
"O=C1[C@H](CC[C@H](O)c2ccc(F)cc2)[C@@H](c2ccc(O)cc2)N1c1ccc(F)cc1 [EZ, ezetimibe, reference compound]",96.60,–,–,2.94,228,–,–
"O=C(/C=C/c1ccc(O)c(O)c1)O[C@H](Cc1ccc(O)c(O)c1)C(=O)O [RA, rosmarinic acid]",85.65,–,decrease,1.68,–,increase,increase
"O=C(O)/C=C/c1cccc(O)c1 [m-CA, m-coumaric acid]",77.70,–,decrease,–,–,–,didn't show any changes
